Data as given in ChEMBL document CHEMBL4715736, “Identification of anticancer agents based on the thieno[2,3-b]pyridine and 1H-pyrazole molecular scaffolds” (2016).

Key:
Format in all cases: functional
Settings in all cases: read-out: Activity
UACC-257 = assay: Growth inhibition of human UACC-257 cells assessed as cell growth at 10 uM incubated for 48 hrs by sulforhodamine B assay relative to control
Summary of the method: (§1)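 Run by the NCI Developmental Therapeutics Program as part of its 60-line human tumour panel. Each compound tested at a single 10 µM dose. Growth expressed as % relative to untreated control cells (100%).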

IGROV-1 = assay: Growth inhibition of human IGROV-1 cells assessed as cell growth at 10 uM incubated for 48 hrs by sulforhodamine B assay relative to control
Summary of the method: (§2)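 Submitted to the NCI Developmental Therapeutics Program for the NCI60 human tumour cell line panel. First screen at a single 10 µM concentration. Read-out is growth relative to untreated control cells set at 100%.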

OVCAR-5 = assay: Growth inhibition of human OVCAR-5 cells assessed as cell growth at 10 uM incubated for 48 hrs by sulforhodamine B assay relative to control; summary of the method: as §1
HCT-15 = assay: Growth inhibition of human HCT-15 cells assessed as cell growth at 10 uM incubated for 48 hrs by sulforhodamine B assay relative to control; summary of the method: as §2
786-0 = assay: Growth inhibition of human 786-0 cells assessed as cell growth at 10 uM incubated for 48 hrs by sulforhodamine B assay relative to control
Summary of the method: (§3)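 NCI Developmental Therapeutics Program NCI60 panel. Compounds that were active in the 10 µM one-dose screen went on to dose–response testing. Growth at each concentration is expressed relative to untreated control (100%). GI50 (concentration giving 50% of maximal inhibition of proliferation) and TGI (concentration giving total growth inhibition) were derived from the curves.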

MOLT-4 = assay: Growth inhibition of human MOLT-4 cells assessed as cell growth at 10 uM incubated for 48 hrs by sulforhodamine B assay relative to control; summary of the method: as §2
UO-31 = assay: Growth inhibition of human UO-31 cells assessed as cell growth at 10 uM incubated for 48 hrs by sulforhodamine B assay relative to control; summary of the method: as §1
MDA-MB-435 = assay: Growth inhibition of human MDA-MB-435 cells assessed as cell growth at 10 uM incubated for 48 hrs by sulforhodamine B assay relative to control; summary of the method: as §2
SNB-75 = assay: Growth inhibition of human SNB-75 cells assessed as cell growth at 10 uM incubated for 48 hrs by sulforhodamine B assay relative to control; summary of the method: as §1
HOP-62 = assay: Growth inhibition of human HOP-62 cells assessed as cell growth at 10 uM incubated for 48 hrs by sulforhodamine B assay relative to control; summary of the method: as §2
HL-60(TB) = assay: Growth inhibition of human HL-60(TB) cells assessed as cell growth at 10 uM incubated for 48 hrs by sulforhodamine B assay relative to control
Summary of the method: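 Screened by the NCI Developmental Therapeutics Program on its panel of 60 human tumour cell lines. Compounds were first tested at a single 10 µM dose, and compounds active there went to dose-response curves. Growth is expressed relative to untreated control (100%). GI50 (50% of maximal proliferation inhibition) and TGI (total growth inhibition) were derived from the dose-response data.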

A549 = assay: Growth inhibition of human A549/ATCC cells assessed as cell growth at 10 uM incubated for 48 hrs by sulforhodamine B assay relative to control; summary of the method: as §3
SNB-19 = assay: Growth inhibition of human SNB-19 cells assessed as cell growth at 10 uM incubated for 48 hrs by sulforhodamine B assay relative to control; summary of the method: as §1
M14 = assay: Growth inhibition of human M14 cells assessed as cell growth at 10 uM incubated for 48 hrs by sulforhodamine B assay relative to control; summary of the method: as §2
ACHN = assay: Growth inhibition of human ACHN cells assessed as cell growth at 10 uM incubated for 48 hrs by sulforhodamine B assay relative to control
Summary of the method: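 NCI Developmental Therapeutics Program NCI60 human tumour cell line panel, one-dose primary screen with every compound at 10 µM. Growth is expressed as % of untreated control cells (100%).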

OVCAR-4 = assay: Growth inhibition of human OVCAR-4 cells assessed as cell growth at 10 uM incubated for 48 hrs by sulforhodamine B assay relative to control; summary of the method: as §1
COLO 205 = assay: Growth inhibition of human COLO 205 cells assessed as cell growth at 10 uM incubated for 48 hrs by sulforhodamine B assay relative to control; summary of the method: as §3
RXF 393 = assay: Growth inhibition of human RXF 393 cells assessed as cell growth at 10 uM incubated for 48 hrs by sulforhodamine B assay relative to control; summary of the method: as §1
OVCAR-3 = assay: Growth inhibition of human OVCAR-3 cells assessed as cell growth at 10 uM incubated for 48 hrs by sulforhodamine B assay relative to control; summary of the method: as §1
NCI-H226 = assay: Growth inhibition of human NCI-H226 cells assessed as cell growth at 10 uM incubated for 48 hrs by sulforhodamine B assay relative to control; summary of the method: as §2
DU-145 = assay: Growth inhibition of human DU-145 cells assessed as cell growth at 10 uM incubated for 48 hrs by sulforhodamine B assay relative to control; summary of the method: as §3
MDA-MB-231 = assay: Growth inhibition of human MDA-MB-231 cells assessed as cell growth at 10 uM incubated for 48 hrs by sulforhodamine B assay relative to control; summary of the method: as §2
SF-268 = assay: Growth inhibition of human SF-268 cells assessed as cell growth at 10 uM incubated for 48 hrs by sulforhodamine B assay relative to control; summary of the method: as §1
SF-539 = assay: Growth inhibition of human SF-539 cells assessed as cell growth at 10 uM incubated for 48 hrs by sulforhodamine B assay relative to control; summary of the method: as §1
SK-MEL-5 = assay: Growth inhibition of human SK-MEL-5 cells assessed as cell growth at 10 uM incubated for 48 hrs by sulforhodamine B assay relative to control; summary of the method: as §1
Hs-578T = assay: Growth inhibition of human Hs-578T cells assessed as cell growth at 10 uM incubated for 48 hrs by sulforhodamine B assay relative to control; summary of the method: as §2
K562 = assay: Growth inhibition of human K562 cells assessed as cell growth at 10 uM incubated for 48 hrs by sulforhodamine B assay relative to control; summary of the method: as §2
SW-620 = assay: Growth inhibition of human SW-620 cells assessed as cell growth at 10 uM incubated for 48 hrs by sulforhodamine B assay relative to control; summary of the method: as §1
Malme-3M = assay: Growth inhibition of human Malme-3M cells assessed as cell growth at 10 uM incubated for 48 hrs by sulforhodamine B assay relative to control; summary of the method: as §2
PC-3 = assay: Growth inhibition of human PC-3 cells assessed as cell growth at 10 uM incubated for 48 hrs by sulforhodamine B assay relative to control; summary of the method: as §1
NCI-H460 = assay: Growth inhibition of human NCI-H460 cells assessed as cell growth at 10 uM incubated for 48 hrs by sulforhodamine B assay relative to control; summary of the method: as §2
HCT-116 = assay: Growth inhibition of human HCT-116 cells assessed as cell growth at 10 uM incubated for 48 hrs by sulforhodamine B assay relative to control; summary of the method: as §2
SF-295 = assay: Growth inhibition of human SF-295 cells assessed as cell growth at 10 uM incubated for 48 hrs by sulforhodamine B assay relative to control; summary of the method: as §1

SMILES | growth at 10 µM (UACC-257) [%] | growth at 10 µM (IGROV-1) [%] | growth at 10 µM (OVCAR-5) [%] | growth at 10 µM (HCT-15) [%] | growth at 10 µM (786-0) [%] | growth at 10 µM (MOLT-4) [%] | growth at 10 µM (UO-31) [%] | growth at 10 µM (MDA-MB-435) [%] | growth at 10 µM (SNB-75) [%] | growth at 10 µM (HOP-62) [%] | growth at 10 µM (HL-60(TB)) [%] | growth at 10 µM (A549) [%] | growth at 10 µM (SNB-19) [%] | growth at 10 µM (M14) [%] | growth at 10 µM (ACHN) [%] | growth at 10 µM (OVCAR-4) [%] | growth at 10 µM (COLO 205) [%] | growth at 10 µM (RXF 393) [%] | growth at 10 µM (OVCAR-3) [%] | growth at 10 µM (NCI-H226) [%] | also measured
COc1ccc(-c2ccn(S(=O)(=O)c3ccc(C)cc3)n2)cc1 | 79.9 | 81.5 | 112 | 84.2 | 83 | 95.2 | 75.9 | 94.1 | 92.5 | 108 | 114 | 79.7 | 94.5 | 90 | 91.6 | 62 | 112 | 86.3 | 89.3 | 68.5 | growth at 10 µM (DU-145): 93.7%; growth at 10 µM (MDA-MB-231): 89.2%; growth at 10 µM (SF-268): 95.9%; growth at 10 µM (SF-539): 97%; growth at 10 µM (SK-MEL-5): 68.3%; growth at 10 µM (Hs-578T): 96%; growth at 10 µM (K562): 75.4%; growth at 10 µM (SW-620): 90.2%; growth at 10 µM (Malme-3M): 88.4%; growth at 10 µM (PC-3): 81.2%; growth at 10 µM (NCI-H460): 81%; growth at 10 µM (HCT-116): 73.5%; growth at 10 µM (SF-295): 78.5%
COc1ccc(S(=O)(=O)n2ccc(-c3ccc4c(c3)CCC(C)(C)O4)n2)cc1OC | 57.1 | 84.3 | 105 | 71.9 | 79.4 | 63.8 | 68.5 | 79.6 | 84.6 | 112 | 94.7 | 67.1 | 87.4 | 81.9 | 78 | 46 | 87.1 | 75.1 | 70.9 | 59 | growth at 10 µM (DU-145): 82.6%; growth at 10 µM (MDA-MB-231): 82.5%; growth at 10 µM (SF-268): 85.3%; growth at 10 µM (SF-539): 97.2%; growth at 10 µM (SK-MEL-5): 28.2%; growth at 10 µM (Hs-578T): 91.5%; growth at 10 µM (K562): 53%; growth at 10 µM (SW-620): 79.9%; growth at 10 µM (Malme-3M): 114%; growth at 10 µM (PC-3): 69.5%; growth at 10 µM (NCI-H460): 69.6%; growth at 10 µM (HCT-116): 61.5%; growth at 10 µM (SF-295): 63%
CC1(C)CCc2cc(-c3ccn(S(=O)(=O)c4ccccc4)n3)ccc2O1 | 82.7 | 96.4 | 89.7 | 64.9 | 74.5 | 61.5 | 63.6 | 79 | 78.9 | 108 | 89.4 | 77.6 | 94.1 | 61 | 90.1 | 64.2 | 96.1 | 81.7 | 81.4 | 69.7 | growth at 10 µM (DU-145): 85.6%; growth at 10 µM (MDA-MB-231): 104%; growth at 10 µM (SF-268): 85.4%; growth at 10 µM (SF-539): 92.8%; growth at 10 µM (SK-MEL-5): 75.7%; growth at 10 µM (Hs-578T): 90.1%; growth at 10 µM (K562): 10%; growth at 10 µM (SW-620): 71%; growth at 10 µM (Malme-3M): 99.3%; growth at 10 µM (PC-3): 61.8%; growth at 10 µM (NCI-H460): 72.8%; growth at 10 µM (HCT-116): 62.7%; growth at 10 µM (SF-295): 81.4%
